Experimental data pooled from the literature.
Protocols differ between the studies behind these lines.
Target: Mitogen-activated protein kinase kinase kinase 20 (MAP3K20, Homo sapiens, UniProt Q9NYL2)

| SMILES | read-out | technique | tested at | remaining binding [%] |
| --- | --- | --- | --- | --- |
| CO[C@@H](C)c1c(Nc2ccc([C@@H](N(C)C(=O)C3CCS(=O)(=O)CC3)C(F)(F)F)cc2)cnc2cc(Cl)nn12 | cell-free assay | competition with immobilised ligand | 1 µM | 100 |
| COc1ncc2cc3ccccc3nc2c1C#N | cell-free assay | competition with immobilised ligand | 5 µM | 80 |
| O=C(Nc1c[nH]nc1C(=O)NC1CCNCC1)c1cc(F)cc(F)c1 | binding | competition with immobilised ligand | 1 µM | 100 |
| CCOC(=O)c1cc2cc(-c3cc(C(=O)NCc4ccc(C(=O)O)cc4)nn3C)ccc2[nH]1 | cell-free assay | competition with immobilised ligand | 0.1 µM | 87 |
| C[C@@H]1CCN(c2nccc(-c3cnn4ncccc34)n2)C1 | binding | – | 1 µM | 100 |
| O=C(c1ccc(Nc2ncc(Cl)c(-c3ccc(Cl)s3)n2)cc1)N1CCC(N2CCCC2)CC1 | binding | competition with immobilised ligand | 1 µM | 65 |
| c1cncc(-c2cccc(Nc3nccc(NC4CCCCC4)n3)c2)c1 | binding | competition with immobilised ligand | 10 µM | 93 |
| CC1CCCN1c1nccc(-c2cnn3ncccc23)n1 (stereo not shown) | binding | – | 1 µM | 100 |
| C=CC(=O)N1CCC(C(=O)NCC(=O)N2CCN(c3nc(-c4cnc(N)nc4C(F)F)nc(N4CCOCC4)n3)CC2)CC1 | binding | competition with immobilised ligand | 1 µM | 100 |
| C[C@@H](c1cccc(C#N)c1)n1cc(Cl)cc(C(N)=O)c1=N | cell-free assay | competition with immobilised ligand | 1 µM | 71 |
| CCN1CCN(Cc2ccc(C(=O)Nc3ccc(C)c(Oc4ccc5c(c4)CC(=O)N5)c3)cc2C(F)(F)F)CC1 | binding | competition with immobilised ligand | 1 µM | 100 |
| O=C(NCCCN1CCOCC1)c1ccc(Nc2ncc(Cl)c(-c3ccc(Cl)s3)n2)cc1 | binding | competition with immobilised ligand | 1 µM | 69 |
| Cc1c(NC(=O)c2cc(C(N)=O)nc3cc(F)ccc23)c(C(F)(F)F)nn1Cc1ccc(C(C)(C)C)cc1 | cell-free assay | competition with immobilised ligand | 1 µM | 100 |
| FC(F)(F)Oc1cccc(-c2cnc3ccc(-c4ccncc4)nn23)c1 | binding | competition with immobilised ligand | 5 µM | 20 |
| N[C@H]1CCN(c2nccc(-c3cnn4ncccc34)n2)C1 | binding | – | 1 µM | 99 |
| CCCOc1ccc([C@@H]2[C@@H](C(=O)O)[C@H](c3ccc4c(c3)OCO4)CN2CC(=O)Nc2c(CC)cccc2CC)cc1 | cell-free assay | competition with immobilised ligand | 1 µM | 100 |
| COc1ccnn2ncc(-c3ccnc(N(C)C)n3)c12 | binding | – | 1 µM | 100 |
| COc1cnc(Nc2cccc(S(N)(=O)=O)c2)nc1N1CCN(c2ccccc2)CC1 | binding | competition with immobilised ligand | 1 µM | 100 |
| CN(CCCC(F)(F)F)c1nccc(-c2cnn3ncccc23)n1 | binding | – | 1 µM | 88 |
| O=C(NCc1ncc(C(F)(F)F)cc1Cl)c1ccc2c(c1)C1(CCS(=O)(=O)CC1)[C@H](C1CC1)N2S(=O)(=O)c1ccc(F)cc1 | cell-free assay | competition with immobilised ligand | 1 µM | 100 |
| O=C(NCCCN1CCOCC1)c1ccc(Nc2nccc(-c3cc4ccccc4s3)n2)cc1 | binding | competition with immobilised ligand | 1 µM | 62 |
| F[C@@H]1CCN(c2nccc(-c3cnn4ncccc34)n2)C1 | binding | – | 1 µM | 76 |
